Experimental data gathered from unrelated publications.
Each line is one published result; the experiments were not run side by side.
DRD3: D(3) dopamine receptor (DRD3, Homo sapiens, UniProt P35462)
USP51: Ubiquitin carboxyl-terminal hydrolase 51 (USP51, Homo sapiens, UniProt Q70EK9)
CA12: Carbonic anhydrase 12 (CA12, Homo sapiens, UniProt O43570)
SLC6A3: Sodium-dependent dopamine transporter (SLC6A3, Homo sapiens, UniProt Q01959)
Slc6a1: Sodium- and chloride-dependent GABA transporter 1 (Slc6a1, Rattus norvegicus, UniProt P23978)
Lyn: Tyrosine-protein kinase Lyn (Lyn, Mus musculus, UniProt P25911)

With COc1ccc(CCN2C(=O)CC(N3CCN(c4ccc(Cl)cc4)CC3)C2=O)cc1OC (centres unmarked) the inhibition was -14.6% (DRD3; enzyme activity; inhibitor; 10 µM).
O=c1c(-c2ccc(O)cc2)coc2cc(O[C@@H]3O[C@H](CO)[C@@H](O)[C@H](O)[C@H]3O)ccc12 gave an inhibition of 39% (USP51; enzyme activity; inhibitor; 5 µM).
CCOC(=O)C1CSc2[nH]c(=O)sc2C1c1cn(-c2ccccc2)nc1-c1ccc(Cl)cc1 (centres unmarked) has an inhibition of 27.6% (CA12; enzyme activity; inhibitor; absorbance; 10 nM).
COc1ccc([C@@H]2CC(=O)c3c(O)cc(O[C@@H]4O[C@H](CO[C@@H]5O[C@@H](C)[C@H](O)[C@@H](O)[C@H]5O)[C@@H](O)[C@H](O)[C@H]4O)cc3O2)cc1O has an inhibition of 30% (USP51; enzyme activity; inhibitor; 5 µM).
The inhibition of CCn1c2ccccc2c2cc(CNCCCN3CCOCC3)ccc21 is reported as 13.5% (DRD3; enzyme activity; inhibitor; 10 µM).
With CS(=O)(=O)c1ccc(Nc2ccc3c(c2)OCO3)c([N+](=O)[O-])c1 the inhibition was ~90% (Solute carrier family 2, facilitated glucose transporter member 5 (SLC2A5, Homo sapiens, UniProt P22732); transporter uptake; inhibitor; MCF7; 25 µM).
The inhibition of C=C1C[C@@]2(O)O[C@@]3(C[C@H]2C(C)C)[C@@H](C)CC[C@@H]13 is reported as 11% (USP51; enzyme activity; inhibitor; 5 µM).
With O=C1CC(N2CCN(Cc3ccccc3)CC2)C(=O)N1c1ccc2c(c1)OCCO2 (centres unmarked) the inhibition was -26% (DRD3; enzyme activity; inhibitor; 10 µM).
For Nc1cc[nH]c(=O)n1, the inhibition was 27% (USP51; enzyme activity; inhibitor; 5 µM).
CC(=O)Nc1ccc(N2CC(O)=C(c3nc4ccccc4[nH]3)C2=N)cc1 has an inhibition of -23.2% (DRD3; enzyme activity; inhibitor; 10 µM).
C[C@H](CCC(=O)NCC(=O)O)[C@H]1CC[C@H]2[C@@H]3[C@H](O)C[C@@H]4C[C@H](O)CC[C@]4(C)[C@H]3C[C@H](O)[C@]12C has an inhibition of 0% (USP51; enzyme activity; inhibitor; 5 µM).
For O=C(c1ccc(Cl)cc1)N(Cc1ccccc1)C1CCCCC1, the inhibition was 14.6% (Peroxisome proliferator-activated receptor gamma (PPARG, Homo sapiens, UniProt P37231); cell-free assay; 10 µM).
With Clc1ccc(C(c2ccc(Cl)cc2)c2nnnn2CCCCN2CCC(c3ccccc3)CC2)cc1 the inhibition was 90.1% (SLC6A3; transporter uptake; inhibitor; HEK293; 1 µM).
The inhibition of O=C(c1ccc(F)cc1)N(Cc1ccccc1)C1CCCCC1 is reported as 4% (Slc6a1; transporter uptake; 10 µM).
With O=C(c1ccccc1Cl)N1CCN(CCNc2cc(=O)oc3ccccc23)CC1 the inhibition was -5.2% (DRD3; enzyme activity; inhibitor; 10 µM).
For Clc1ccc(C(c2ccc(Cl)cc2)c2nnnn2CCCCN2CCC(Cc3ccccc3)CC2)cc1, the inhibition was 78.5% (SLC6A3; transporter uptake; inhibitor; HEK293; 1 µM).
The inhibition of CCOC(=O)C1CSc2[nH]c(=O)sc2C1c1cn(-c2ccccc2)nc1-c1ccc(OC)cc1 (centres unmarked) is reported as 37.6% (CA12; enzyme activity; inhibitor; absorbance; 0.1 µM).
The inhibition of Clc1ccc(C(c2ccccc2)c2nnnn2CCCN2CCC(CCc3ccccc3)CC2)cc1 (centres unmarked) is reported as 78.4% (SLC6A3; transporter uptake; inhibitor; HEK293; 1 µM).
For Nc1[nH]cnc2ncnc1-2, the inhibition was 33% (USP51; enzyme activity; inhibitor; 5 µM).
With CCOC(=O)C1CSc2[nH]c(=O)sc2C1c1cn(-c2ccccc2)nc1-c1ccccc1 (centres unmarked) the inhibition was 72.5% (CA12; enzyme activity; inhibitor; absorbance; 10 µM).
Clc1ccc(C(c2ccccc2)c2nnnn2CCCCN2CCN(CCCc3ccccc3)CC2)cc1 (centres unmarked) has an inhibition of 81.6% (SLC6A3; transporter uptake; inhibitor; HEK293; 1 µM).
The inhibition of N#CC1CSc2[nH]c(=O)sc2C1c1cn(-c2ccccc2)nc1-c1ccc(Br)cc1 (centres unmarked) is reported as 84.7% (CA12; enzyme activity; inhibitor; absorbance; 10 µM).
The inhibition of O=C(Nc1ccc(S(=O)(=O)N2CCC(Cl)CC2)cc1)c1ccc([N+](=O)[O-])o1 is reported as 17% (Slc6a1; ligand displacement; radioligand; 10 µM).
Clc1ccc(C(c2ccccc2)c2nnnn2CCCCN2CCN(CC=Cc3ccccc3)CC2)cc1 (centres unmarked) has an inhibition of 82.2% (SLC6A3; transporter uptake; inhibitor; HEK293; 1 µM).
For CCOC(=O)C1CSc2[nH]c(=O)sc2C1c1cn(-c2ccccc2)nc1-c1ccc(C)cc1 (centres unmarked), the inhibition was 83.1% (CA12; enzyme activity; inhibitor; absorbance; 10 µM).
Nc1ncnc2c1ncn2[C@@H]1O[C@H](CO)C[C@H]1O gave an inhibition of 24% (USP51; enzyme activity; inhibitor; 5 µM).
CC(=O)O[C@H]1[C@H](O[C@@H]2[C@@H](O)[C@@H](O)[C@H](Oc3c(-c4ccc(O)cc4)oc4cc(O)cc(O)c4c3=O)O[C@H]2C)O[C@H](CO)[C@@H](O)[C@@H]1O has an inhibition of 58% (Aromatase (CYP19A1, Homo sapiens, UniProt P11511); enzyme activity; inhibitor; 20 µg/mL).
c1ccc(CCC2CCN(CCCn3nnnc3C(c3ccccc3)c3ccccc3)CC2)cc1 has an inhibition of 68.3% (SLC6A3; transporter uptake; inhibitor; HEK293; 1 µM).
CNC(=O)c1cc(Oc2ccc(NC(=O)Nc3ccc(Cl)c(C(F)(F)F)c3)cc2)ccn1 gave an inhibition of 95% (Lyn; enzyme activity; inhibitor; 10 µM).
Cc1ccc(-c2nn(-c3ccccc3)cc2C2c3sc(=O)[nH]c3SC3C(=O)N(c4ccccc4)C(=O)C32)cc1 (centres unmarked) has an inhibition of 33.2% (CA12; enzyme activity; inhibitor; absorbance; 0.1 µM).
The inhibition of Fc1ccc(C(c2ccc(F)cc2)c2nnnn2CCCCN2CCC(c3ccccc3)CC2)cc1 is reported as 94.6% (SLC6A3; transporter uptake; inhibitor; HEK293; 1 µM).
COc1ccc(C(C)=O)c(O)c1 gave an inhibition of 18% (USP51; enzyme activity; inhibitor; 5 µM).
CNc1cc(Oc2cc(C(=O)Nc3cc(N4CCN(C)CC4)cc(C(F)(F)F)c3)ccc2C)ncn1 has an inhibition of -18% (Serine/threonine-protein kinase ATR (ATR, Homo sapiens, UniProt Q13535); target engagement in cells; inhibitor; chemoproteomics; Huh-7; 1 µM).
With Cc1ccc(Nc2nccc(N(C)c3ccc4c(C)n(C)nc4c3)n2)cc1S(N)(=O)=O the inhibition was 66% (Lyn; enzyme activity; inhibitor; 0.3 µM).
O=C1NC(=S)C(=Cc2cn(-c3ccccc3)nc2-c2ccc(Br)cc2)S1 has an inhibition of 11.1% (CA12; enzyme activity; inhibitor; absorbance; 0.1 µM).
For FC(F)(F)c1cccc(-c2ccc(CNCCCN3CCOCC3)o2)c1, the inhibition was 50.7% (DRD3; enzyme activity; inhibitor; 10 µM).
With CCOC(=O)C1CSc2[nH]c(=O)sc2C1c1cn(-c2ccccc2)nc1-c1ccc(Br)cc1 (centres unmarked) the inhibition was 31.5% (CA12; enzyme activity; inhibitor; absorbance; 0.1 µM).
The inhibition of Cc1ccc(C(C)C)c(OCC(O)CN2CCN(c3ccccc3F)CC2)c1 (centres unmarked) is reported as 20.4% (DRD3; enzyme activity; inhibitor; 10 µM).
The inhibition of Fc1ccc(C(c2ccc(F)cc2)c2nnnn2CCCCN2CCN(Cc3ccccc3)CC2)cc1 is reported as 95.7% (SLC6A3; transporter uptake; inhibitor; HEK293; 1 µM).
For O=C(c1cccc(Cl)c1)N1CCN(CCNc2cc(=O)oc3ccccc23)CC1, the inhibition was -11.3% (DRD3; enzyme activity; inhibitor; 10 µM).
With CCN(CC)CCNC(=O)c1c(C)[nH]c(/C=C2\C(=O)Nc3ccc(F)cc32)c1C the inhibition was 98% (Lyn; enzyme activity; inhibitor; 10 µM).
